Source: ChEMBL document CHEMBL1145627, “E-ring-modified 7-oxyiminomethyl camptothecins: Synthesis and preliminary in vitro and in vivo biological evaluation” (Bioorg Med Chem Lett, 2008)
pIC50: −log10 of the molar value.

Key:
HT-29 [1] = test: Antiproliferative activity against BCRP overexpressing mitoxantrone-resistant human HT29 cells after 1 hr of drug exposure measured after 72 hrs; type: functional, cell-based
Outline: (§1)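 Growth inhibition after 1-h drug exposure; IC50 is the concentration giving 50% reduction of cell growth versus untreated controls. Values are means ± SD from at least three experiments.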

HT-29 [2] = test: Resistant index, ratio of IC50 for BCRP overexpressing mitoxantrone-resistant human HT29 cells to IC50 for human HT29 cells; type: functional
Outline: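 Resistance index in HT29/mit, the BCRP-overexpressing subline. IC50 values come from the 1-h exposure growth inhibition assay, as 50% growth reduction versus untreated controls.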

HT-29 [3] = test: Antiproliferative activity against human HT29 cells after 1 hr of drug exposure measured after 72 hrs; type: functional, cell-based; outline: as §1
NCI-H460 [4] = test: Antiproliferative activity against human H460 cells after 1 hr of drug exposure measured after 72 hrs; type: functional, cell-based; outline: as §1
NCI-H460 [5] = test: Antiproliferative activity against human H460 cells after 2 hrs of drug exposure measured after 72 hrs; type: functional, cell-based
Outline: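 Growth inhibition with IC50 taken after 2-h drug exposure, as the concentration giving 50% reduction of cell growth versus untreated controls.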

[6] = Antitumor activity against human CoBa cells xenografted in athymic mouse assessed as inhibition of tumor volume at 2 mg/kg, po administered in q4dx4 schedule; type: functional
Outline: (§2)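 Human tumor xenografts (CoBa colon, MKN-28 gastric, Panc-1 pancreatic) grown subcutaneously in mice. Drug given orally on an intermittent q4dx4 schedule. Read-out is % tumor volume inhibition in treated versus control mice. Complete responses were scored as tumor disappearance lasting at least ten days.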

Mus musculus [7] = test: Toxicity in human CoBa cells xenografted athymic mouse assessed as survival at 2 mg/kg, po administered in q4dx4 schedule; type: organism-based; design: dose 2 mg/kg, route oral; settings: in vivo
Outline: (§3)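 Mice carried subcutaneous human tumor xenografts (CoBa, MKN-28 or Panc-1). They were dosed orally on an intermittent q4dx4 schedule, which was also used to set the maximum tolerated dose. Toxicity was scored as lethal toxicity, given as dead/treated mice. Drug-induced % body weight loss was also recorded.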

Mus musculus [8] = test: Toxicity in human CoBa cells xenografted athymic mouse assessed as loss of body weight at 2 mg/kg, po administered in q4dx4 schedule; type: organism-based; design: dose 2 mg/kg, route oral; settings: in vivo
Outline: (§4)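 Mice bearing subcutaneous CoBa colon carcinoma were treated on a q4dx4 schedule, orally or, for CPT11, at 50 mg/kg. Body weight loss % is the loss induced by drug treatment.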

[9] = Toxicity in po dosed human MKN28 cells xenografted athymic mouse administered in q4dx4 schedule; type: organism-based, MKN-28; settings: in vivo
Mus musculus [10] = test: Toxicity in human CoBa cells xenografted athymic mouse assessed as loss of body weight at 20 mg/kg, po administered in q4dx4 schedule; type: organism-based; design: dose 20 mg/kg, route oral; settings: in vivo; outline: as §4
Mus musculus [11] = test: Toxicity in human MKN28 cells xenografted athymic mouse assessed as survival at 3 mg/kg, po administered in q4dx4 schedule; type: organism-based, MKN-28; design: dose 3 mg/kg, route oral; settings: in vivo; outline: as §3
Mus musculus [12] = test: Toxicity in human CoBa cells xenografted athymic mouse assessed as loss of body weight at 15 mg/kg, po administered in q4dx4 schedule; type: organism-based; design: dose 15 mg/kg, route oral; settings: in vivo; outline: as §4
Mus musculus [13] = test: Toxicity in human Panc1 cells xenografted athymic mouse assessed as loss of body weight at 15 mg/kg, po administered in q4dx4 schedule; type: organism-based, PANC-1; design: dose 15 mg/kg, route oral; settings: in vivo
[14] = Antitumor activity against human CoBa cells xenografted athymic mouse assessed as inhibition of tumor volume at 15 mg/kg, po administered in q4dx4 schedule; type: functional; outline: as §2
Mus musculus [15] = test: Toxicity in human MKN28 cells xenografted athymic mouse assessed as loss of body weight at 3 mg/kg, po administered in q4dx4 schedule; type: organism-based, MKN-28; design: dose 3 mg/kg, route oral; settings: in vivo
Outline: (§5)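 Oral dosing on an intermittent q4dx4 schedule in mice bearing MKN-28 gastric carcinoma xenografts. Tumor volume inhibition % is relative to controls. Body weight loss % is the loss induced by drug treatment.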

Mus musculus [16] = test: Toxicity in human MKN28 cells xenografted athymic mouse assessed as loss of body weight at 12 mg/kg, po administered in q4dx4 schedule; type: organism-based, MKN-28; design: dose 12 mg/kg, route oral; settings: in vivo; outline: as §5
MKN-28 [17] = test: Antitumor activity against human MKN28 cells xenografted athymic mouse assessed as inhibition of tumor volume at 12 mg/kg, po administered in q4dx4 schedule; type: functional; outline: as §5
MKN-28 [18] = test: Antitumor activity against human MKN28 cells xenografted athymic mouse assessed as inhibition of tumor volume at 3 mg/kg, po administered in q4dx4 schedule; type: functional; outline: as §5
Mus musculus [19] = test: Toxicity in human CoBa cells xenografted athymic mouse assessed as survival at 15 mg/kg, po administered in q4dx4 schedule; type: organism-based; design: dose 15 mg/kg, route oral; settings: in vivo; outline: as §3
PANC-1 [20] = test: Antitumor activity against human Panc1 cells xenografted athymic mouse assessed as inhibition of tumor volume at 14 mg/kg, po administered in q4dx4 schedule; type: functional; outline: as §2
Mus musculus [21] = test: Toxicity in human MKN28 cells xenografted athymic mouse assessed as loss of body weight at 6 mg/kg, po administered in q4dx4 schedule; type: organism-based, MKN-28; design: dose 6 mg/kg, route oral; settings: in vivo; outline: as §5
MKN-28 [22] = test: Antitumor activity against human MKN28 cells xenografted athymic mouse assessed as inhibition of tumor volume at 6 mg/kg, po administered in q4dx4 schedule; type: functional; outline: as §5
Mus musculus [23] = test: Toxicity in human MKN28 cells xenografted athymic mouse assessed as survival at 6 mg/kg, po administered in q4dx4 schedule; type: organism-based, MKN-28; design: dose 6 mg/kg, route oral; settings: in vivo; outline: as §3
Mus musculus [24] = test: Toxicity in human MKN28 cells xenografted athymic mouse assessed as survival at 12 mg/kg, po administered in q4dx4 schedule; type: organism-based, MKN-28; design: dose 12 mg/kg, route oral; settings: in vivo; outline: as §3
Mus musculus [25] = test: Toxicity in human Panc1 cells xenografted athymic mouse assessed as survival at 14 mg/kg, po administered in q4dx4 schedule; type: organism-based, PANC-1; design: dose 14 mg/kg, route oral; settings: in vivo; outline: as §3
PANC-1 [26] = test: Antitumor activity against human Panc1 cells xenografted athymic mouse assessed as inhibition of tumor volume at 15 mg/kg, po administered in q4dx4 schedule; type: functional; outline: as §2
Mus musculus [27] = test: Toxicity in human Panc1 cells xenografted athymic mouse assessed as loss of body weight at 14 mg/kg, po administered in q4dx4 schedule; type: organism-based, PANC-1; design: dose 14 mg/kg, route oral; settings: in vivo
Mus musculus [28] = test: Toxicity in human Panc1 cells xenografted athymic mouse assessed as survival at 400 mg/kg, po administered in q4dx4 schedule; type: organism-based, PANC-1; design: route oral; settings: in vivo; outline: as §3
[29] = Antitumor activity against human CoBa cells xenografted in athymic mouse assessed as inhibition of tumor volume at 50 mg/kg, iv administered in q4dx4 schedule
PANC-1 [30] = test: Antitumor activity against human Panc1 cells xenografted athymic mouse assessed as inhibition of tumor volume at 400 mg/kg, po administered in q4dx4 schedule; type: functional; outline: as §2
Mus musculus [31] = test: Toxicity in human CoBa cells xenografted athymic mouse assessed as survival at 50 mg/kg, iv administered in q4dx4 schedule; type: organism-based; design: dose 50 mg/kg, route intravenous; settings: in vivo

With `CCc1c2c(nc3ccc(O)cc13)-c1cc3c(c(=O)n1C2)COC(=O)[C@]3(O)CC` [7-ETHYL-10-HYDROXYCAMPTOTHECIN] the pIC50 (HT-29 [1]) was 4.94, the “Ratio IC50” value (HT-29 [2]) was 17 and the pIC50 (HT-29 [3]) was 6.17. For the same molecule, the pIC50 (NCI-H460 [4]) was 6.66.

With `CC[C@@]1(O)C(=O)OCc2c1cc1n(c2=O)Cc2cc3c(CN(C)C)c(O)ccc3nc2-1` [TOPOTECAN] the pIC50 (HT-29 [1]) was 4.33, the “Ratio IC50” value (HT-29 [2]) was 34 and the pIC50 (HT-29 [3]) was 5.87.

`CC[C@@]1(O)C(=O)OCc2c1cc1n(c2=O)Cc2c-1nc1ccccc1c2/C=N/OC(C)(C)C` [GIMATECAN] showed a pIC50 (NCI-H460 [5]) of 7.82, an LCK [6] of 1.1 and an inhibition in vivo at 2 mg/kg ([6]; Homo sapiens, CoBa) of 90%. The pIC50 (HT-29 [1]) was 7.15, the “Ratio IC50” value (HT-29 [2]) was 1.2 and the Activity (Mus musculus [7]) was “Non-toxic”. For the same molecule, the pIC50 (HT-29 [3]) was 7.25, the pIC50 (NCI-H460 [4]) was 7.70 and the Activity (Mus musculus [8]) was 18%.

With `CCC1(O)CC(=O)OCc2c1cc1n(c2=O)Cc2c-1nc1ccccc1c2/C=N/OC(C)(C)C` (racemic) the MTD [9] was 12 mg/kg, the Activity (Mus musculus [10]) was 18% and the Activity (Mus musculus [11]) was “Non-toxic”. It also gave an Activity (Mus musculus [12]) of 21%, an Activity (Mus musculus [13]) of 16% and an LCK [14] of 1.3. It also gave an inhibition in vivo at 15 mg/kg ([14]; Homo sapiens, CoBa) of 95%, an Activity (Mus musculus [15]) of 0% and a pIC50 (HT-29 [1]) of 6.25. For the same molecule, the Activity (Mus musculus [16]) was 2%, the inhibition in vivo at 12 mg/kg (MKN-28 [17]) was 81% and the inhibition in vivo at 3 mg/kg (MKN-28 [18]) was 71%. For the same molecule, the “Ratio IC50” value (HT-29 [2]) was 14, the Activity (Mus musculus [19]) was “Non-toxic” and the LCK (PANC-1 [20]) was 1.4. The inhibition in vivo at 14 mg/kg (PANC-1 [20]; Mus musculus, PANC-1) was 99%, the Activity (Mus musculus [21]) was 0% and the inhibition in vivo at 6 mg/kg (MKN-28 [22]) was 47%. For the same molecule, the Activity (Mus musculus [23]) was “Non-toxic”, the Activity (Mus musculus [24]) was “Non-toxic” and the Activity (Mus musculus [25]) was “Non-toxic”. For the same molecule, the LCK (PANC-1 [26]) was 1.6, the pIC50 (HT-29 [3]) was 7.39 and the pIC50 (NCI-H460 [4]) was 7.43. The Activity (Mus musculus [27]) was 5%.

With `CC[C@@]1(O)OC(=O)c2c1cc1n(c2=O)Cc2c-1nc1ccccc1c2/C=N/OC(C)(C)C` the Activity (Mus musculus [28]) was “Non-toxic”, the LCK [29] was 1.1 and the LCK (PANC-1 [30]) was 1.6. For the same molecule, the Activity (Mus musculus [31]) was “Non-toxic”.
